# Records with an inconclusive call do not appear. A number with no mark means an inactive call.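 The calls were made as follows: active = compounds whose fitted half-maximal growth inhibition dose is no more than ten times the top tested dose; inconclusive = flat curve inhibiting 30 to 70%, or poor curve fit; inactive = flat within 30%, weaker potency, or rising signal.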
# Assay: single-agent toxicity toward C. albicans – CaCi-2 strain, dry powder, set 3, counter-screen for reversing antifungal drug resistance, dose response (AID 488937)
# Conditions: C. albicans CaCi-2 growth, Alamar Blue fluorescence, 48 h; series mostly up to 26 µM; activity change, negative = inhibition: at the top concentration
# Procedure, shortened: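 Test system – C. albicans CaCi-2 without fluconazole · Input – inoculum A600 0.00015 · Measured by – Alamar Blue fluorescence in RFU[…] · Times – 48 h static culture at 37 °C, Alamar Blue 2 h, room temperature · Control set – geldanamycin as positive (growth inhibition) control · Buffer or medium – RPMI medium without fluconazole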
row,SMILES,"activity change, negative = inhibition"
1,COc1ccc(C(=O)N2CCN(c3ccccn3)CC2)cc1,-9.02%
2,O=C(c1ccc(Cl)cc1)N1CCN(c2nccs2)CC1,-6.15%
3,Cc1ccnc(N2CCN(C(=O)c3ccc(Cl)cc3)CC2)c1,-5.16%
4,O=C(c1ccc(F)cc1)N1CCN(c2ccccn2)CC1,-4.39%
5,N#Cc1cccnc1N1CCN(C(=O)c2ccc(Cl)cc2)CC1,-4.97%
6,Cc1cccc(N2CCN(C(=O)c3ccc(Cl)cc3)CC2)n1,-16.8%
7,O=C(c1ccc(Cl)cc1)N1CCN(c2ccc(C(F)(F)F)cn2)CC1,-1.49%
8,COCCC(=O)N1CCN(c2ccccn2)CC1,-10.3%
9,N#Cc1ccc(C(=O)N2CCN(c3ccccn3)CC2)cc1,-6.52%
10,CC(C)C(=O)N1CCN(c2ccccn2)CC1,-24.5%
11,O=C(c1ccc(Cl)cc1)N1CCN(c2cnccn2)CC1,-13.9%
12,O=C(c1ccc(Cl)cc1)N1CCN(c2nc3ccccc3o2)CC1,-31.6%
13,CCCCC(=O)N1CCN(c2ccccn2)CC1,-20.4%
14,O=C(c1ccccc1)N1CCN(c2ccccn2)CC1,-14%
15,Cc1ccc(C(=O)N2CCN(c3ccccn3)CC2)cc1,-9.55%
16,O=C(c1ccc(Cl)cc1)N1CCN(c2nc3ccccc3s2)CC1,-1.53%
17,O=C(c1ccc(Cl)cc1)N1CCN(c2cccc(C(F)(F)F)n2)CC1,-5.42%
18,COc1cccnc1N1CCN(C(=O)c2ccc(Cl)cc2)CC1,-3.13%
19,Cc1ccc(N2CCN(C(=O)c3ccc(Cl)cc3)CC2)nn1,-7.26%
20,Cn1ccnc1N1CCN(C(=O)c2ccc(Cl)cc2)CC1,-14%
21,Cc1ccc(N2CCN(C(=O)c3ccc(Cl)cc3)CC2)nc1,-27.7%
22,O=C(c1ccccc1Cl)N1CCN(c2ccccn2)CC1,-25.8%
23,O=C(c1ccc(Cl)cc1)N1CCN(c2ncccn2)CC1,2.79%

# Source: PubChem BioAssay AID488937 (Broad Institute, 2010)
